pEC50, pIC50: −log10 of the molar value.
Assays:
[1] = molecular target: Cyclin-dependent kinase 2/cyclin E (Homo sapiens, UniProt P24941); assay: Inhibitory concentration against Cyclin-dependent kinase 2-cyclin E; format: protein-complex assay
[2] = molecular target: Cyclin-dependent kinase 4/cyclin D1 (Homo sapiens, UniProt P11802); assay: Inhibitory concentration against Cyclin-dependent kinase 4-cyclin D1; format: protein-complex assay
Summary of the method: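 CDK4/cyclin D1 came from extracts of insect cells dually infected with baculovirus vectors. Reactions were started with 4 units of enzyme, run 15 min at room temperature, and stopped with EDTA. Product was captured on GSH-Sepharose and counted by scintillation.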

[3] = system: HCT-116; assay: Inhibition of HCT116 colon carcinoma cell proliferation; format: functional, cell-based; settings: Homo sapiens
Summary of the method: (§1)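 SRB colorimetric growth assay. Exponentially growing cells were seeded so they would undergo 3-5 doublings before reaching 85% confluence. Graded compound concentrations were added 18 h later, and cells were incubated 5 days at 37 °C in 5% CO2. Cells were fixed with cold TCA for 1 h at 4 °C, stained with 0.4% SRB in 1% acetic acid, solubilized in 10 mM Tris base, and OD read at 570 nm.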

[4] = system: AG1523; assay: Effective concentration against normal human fibroblast cell line AG1523; format: functional, cell-based
Summary of the method: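 Normal human foreskin fibroblasts AG1523 were seeded at a density giving confluence and contact inhibition of growth. Graded compound concentrations were added 18 h later, and cells were incubated 6 days at 37 °C in 5% CO2. Death effects were scored by SRB colorimetry: cold TCA fixation, 0.4% SRB stain, Tris base solubilization, OD at 570 nm.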

[5] = system: B16; assay: Inhibitory activity against B16-F1 cell line; format: functional, cell-based; settings: Mus musculus
[6] = molecular target: Protein kinase C (PKC); assay: Inhibition of Protein kinase C; format: protein assay
[7] = system: NCI-H460; assay: Inhibition of NCI-H460 cell proliferation; format: functional, cell-based; settings: Homo sapiens; summary of the method: as §1
[8] = system: HT-1080; assay: Inhibition of HT1080 cell proliferation; format: functional, cell-based; settings: Homo sapiens; summary of the method: as §1
[9] = system: MIA PaCa-2; assay: Inhibition of MiaPaCa2 cell proliferation; format: functional, cell-based; settings: Homo sapiens; summary of the method: as §1
[10] = molecular target: Cyclin-dependent kinase 1/cyclin B (Homo sapiens, UniProt P06493); assay: Inhibition of Cyclin-dependent kinase 1-cyclin B; format: protein-complex assay
[11] = system: PC-3; assay: Inhibition of PC3 cell proliferation; format: functional, cell-based; settings: Homo sapiens; summary of the method: as §1
[12] = molecular target: cAMP-dependent protein kinase (PKA) (Homo sapiens, UniProt P22694+P17612+P22612); assay: Inhibition of Protein kinase A (PKA); format: protein assay
[13] = system: HT-29; assay: Inhibition of HT-29 cell proliferation; format: functional, cell-based; settings: Homo sapiens; summary of the method: as §1
[14] = molecular target: Tyrosine-protein kinase ABL1 (Homo sapiens, UniProt P00519); assay: Inhibition of c-Abl tyrosine kinase
Sequence of Tyrosine-protein kinase ABL1 (P00519 whole entry): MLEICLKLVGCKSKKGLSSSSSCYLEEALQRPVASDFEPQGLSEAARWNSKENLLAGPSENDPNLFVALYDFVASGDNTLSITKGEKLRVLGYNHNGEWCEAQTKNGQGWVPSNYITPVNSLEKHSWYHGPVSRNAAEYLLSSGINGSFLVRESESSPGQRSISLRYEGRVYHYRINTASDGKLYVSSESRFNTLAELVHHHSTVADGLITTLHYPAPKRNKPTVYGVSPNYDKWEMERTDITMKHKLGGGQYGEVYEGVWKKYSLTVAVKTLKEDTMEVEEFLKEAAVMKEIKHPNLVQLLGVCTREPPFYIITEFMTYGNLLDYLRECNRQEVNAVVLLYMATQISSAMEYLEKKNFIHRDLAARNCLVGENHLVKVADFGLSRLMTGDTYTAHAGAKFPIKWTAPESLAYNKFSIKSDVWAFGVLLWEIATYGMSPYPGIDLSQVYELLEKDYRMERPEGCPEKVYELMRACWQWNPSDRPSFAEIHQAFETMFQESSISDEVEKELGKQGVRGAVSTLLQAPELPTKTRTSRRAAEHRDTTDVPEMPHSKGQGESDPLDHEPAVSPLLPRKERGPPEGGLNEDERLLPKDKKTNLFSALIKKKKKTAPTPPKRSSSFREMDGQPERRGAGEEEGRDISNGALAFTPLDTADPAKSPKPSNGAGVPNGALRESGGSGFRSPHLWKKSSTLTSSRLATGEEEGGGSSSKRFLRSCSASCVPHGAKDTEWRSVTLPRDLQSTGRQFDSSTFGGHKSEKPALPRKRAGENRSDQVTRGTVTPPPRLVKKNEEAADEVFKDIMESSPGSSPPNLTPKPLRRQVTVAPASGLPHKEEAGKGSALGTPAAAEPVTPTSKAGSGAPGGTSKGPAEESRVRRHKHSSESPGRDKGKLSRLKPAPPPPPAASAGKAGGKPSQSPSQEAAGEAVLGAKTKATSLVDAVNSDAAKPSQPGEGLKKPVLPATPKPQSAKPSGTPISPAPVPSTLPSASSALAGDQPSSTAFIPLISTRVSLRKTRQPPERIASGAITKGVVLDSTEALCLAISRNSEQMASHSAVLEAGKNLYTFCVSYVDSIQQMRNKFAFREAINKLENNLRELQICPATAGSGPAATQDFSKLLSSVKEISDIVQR

Sequence of Cyclin-dependent kinase 4/cyclin D1 (P11802 whole entry): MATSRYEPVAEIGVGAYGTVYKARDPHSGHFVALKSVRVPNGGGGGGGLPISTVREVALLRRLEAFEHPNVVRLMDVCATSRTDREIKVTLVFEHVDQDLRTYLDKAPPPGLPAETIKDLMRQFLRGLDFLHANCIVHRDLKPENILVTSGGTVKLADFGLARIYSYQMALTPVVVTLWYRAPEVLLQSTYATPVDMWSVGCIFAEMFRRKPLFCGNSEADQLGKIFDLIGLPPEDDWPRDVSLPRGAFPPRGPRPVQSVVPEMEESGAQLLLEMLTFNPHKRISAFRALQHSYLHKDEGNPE
Sequence of Cyclin-dependent kinase 4/cyclin D1 (P24385 whole entry, further chain): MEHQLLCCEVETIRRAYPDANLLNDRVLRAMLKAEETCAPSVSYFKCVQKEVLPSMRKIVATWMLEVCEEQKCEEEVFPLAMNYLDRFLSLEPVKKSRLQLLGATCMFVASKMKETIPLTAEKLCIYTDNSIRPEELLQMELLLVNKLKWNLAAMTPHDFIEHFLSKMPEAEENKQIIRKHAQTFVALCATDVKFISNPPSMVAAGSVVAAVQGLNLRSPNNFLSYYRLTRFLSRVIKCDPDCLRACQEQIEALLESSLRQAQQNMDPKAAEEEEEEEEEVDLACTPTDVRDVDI

Structure (SMILES)	pIC50 [1]	pIC50 [2]	also measured
NC(=O)Nc1cccc2c1C(=O)c1c-2n[nH]c1-c1ccco1	7.07	6.08	–
Cc1ccsc1-c1[nH]nc2c1C(=O)c1c(NC(N)=O)cccc1-2	7.77	6.46	pIC50 [3]: 6.85
CC(=O)Nc1cccc2c1C(=O)c1c-2n[nH]c1C(C)C	6.08	< 5.43	–
CSc1ccc(-c2[nH]nc3c2C(=O)c2c(NC(C)=O)cccc2-3)cc1	6.92	6.47	–
CC(=O)Nc1cccc2c1C(=O)c1c(-c3ccccc3)n[nH]c1-2	6.62	6.08	–
CN1CCN(CC(=O)Nc2cccc3c2C(=O)c2c-3n[nH]c2-c2ccc(N3CCOCC3)cc2)CC1	7.38	6.72	–
CC(=O)Nc1cccc2c1C(=O)c1c-2n[nH]c1-c1cccs1	6.74	5.35	–
NCC1CCN(CC(=O)Nc2cccc3c2C(=O)c2c-3n[nH]c2C2CCCCC2)CC1	–	6.44	–
O=C(CN1CCOCC1)Nc1cccc2c1C(=O)c1c-2n[nH]c1-c1ccc(N2CCOCC2)cc1	7.43	6.92	–
CC(=O)Nc1cccc2c1C(=O)c1c-2n[nH]c1C1CCCCC1	5.96	< 5.49	–
CC(=O)Nc1cccc2c1C(=O)c1c-2n[nH]c1-c1sccc1C	6.59	< 5.51	–
CC(=O)Nc1cccc2c1C(=O)c1c-2n[nH]c1CC(C)C	< 5.46	< 5.46	–
CCc1ccc(-c2[nH]nc3c2C(=O)c2c(NC(C)=O)cccc2-3)cc1	6.55	6.19	–
CCCc1[nH]nc2c1C(=O)c1c(NC(C)=O)cccc1-2	< 5.43	< 5.43	–
CCOC(=O)c1ccc(-c2[nH]nc3c2C(=O)c2c(NC(N)=O)cccc2-3)s1	6.89	6.52	–
CC(=O)Nc1cccc2c1C(=O)c1c-2n[nH]c1-c1ccc(O)cc1	6.28	5.64	–
NC(=O)Nc1cccc2c1C(=O)c1c-2n[nH]c1-c1ccsc1	8.05	7.17	pIC50 [3]: 6.44
CC(=O)Nc1cccc2c1C(=O)c1c(-c3ccco3)n[nH]c1-2	< 5.77	< 5.46	–

Structure (SMILES)	pIC50 [1]	pIC50 [2]	also measured
NC(=O)Nc1cccc2c1C(=O)c1c-2n[nH]c1C1CC1	6.85	5.85	–
CC(=O)Nc1cccc2c1C(=O)c1c-2n[nH]c1-c1cccnc1	6.11	< 5.80	–
NCC1CCN(CC(=O)Nc2cccc3c2C(=O)c2c-3n[nH]c2C2CC2)CC1	7.26	6.37	–
NC(=O)C1CCN(CC(=O)Nc2cccc3c2C(=O)c2c-3n[nH]c2C2CCCCC2)CC1	7.44	< 6.24	–
CCCCc1[nH]nc2c1C(=O)c1c(NC(C)=O)cccc1-2	< 5.46	< 5.46	–
COc1ccc(-c2[nH]nc3c2C(=O)c2c(NC(=O)CN4CCC(CN)CC4)cccc2-3)cc1	7.85	7.89	–
Cc1ccc(-c2[nH]nc3c2C(=O)c2c(NC(N)=O)cccc2-3)s1	7.89	7.28	pIC50 [3]: 7.54
CC(C)c1[nH]nc2c1C(=O)c1c(NC(N)=O)cccc1-2	7.08	< 5.72	–
CCc1[nH]nc2c1C(=O)c1c(NC(C)=O)cccc1-2	5.82	< 5.41	–
CC(=O)Nc1cccc2c1C(=O)c1c-2n[nH]c1-c1ccc(Oc2ccccc2)cc1	< 5.60	< 5.60	–
CC(C)c1n[nH]c2c1C(=O)c1c(NC(=O)CN3CCC(C(N)=O)CC3)cccc1-2	7.68	< 5.89	pIC50 [3]: 6.54
CCCCc1ccc(-c2[nH]nc3c2C(=O)c2c(NC(C)=O)cccc2-3)cc1	< 6.25	< 5.55	–
CC(=O)Nc1cccc2c1C(=O)c1c-2n[nH]c1C	4.96	< 5.38	–
CC(=O)Nc1cccc2c1C(=O)c1c-2n[nH]c1-c1ccc(N2CCOCC2)cc1	6.43	6.07	–
CN(C)c1ccc(-c2[nH]nc3c2C(=O)c2c(NC(=O)CN4CCC(CN)CC4)cccc2-3)cc1	7.82	8.15	pIC50 [3]: 7.13
CN(C)c1ccc(-c2[nH]nc3c2C(=O)c2c(NC(=O)CN4CCC(O)CC4)cccc2-3)cc1	7.48	7.30	–
CCc1[nH]nc2c1C(=O)c1c(NC(N)=O)cccc1-2	6.54	< 5.70	–
CN1CCN(CC(=O)Nc2cccc3c2C(=O)c2c-3n[nH]c2-c2ccc(N(C)C)cc2)CC1	7.54	7.26	–

More lines, main results first:

pIC50 [1]	pIC50 [2]	Structure (SMILES)	also measured
7.07	6.96	O=C(CN1CCC(O)CC1)Nc1cccc2c1C(=O)c1c-2n[nH]c1-c1ccc(N2CCOCC2)cc1	–
7.59	7.74	NCC1CCN(CC(=O)Nc2cccc3c2C(=O)c2c-3n[nH]c2-c2ccc(N3CCOCC3)cc2)CC1	pIC50 [3]: 6.96
7.89	7.24	NC(=O)Nc1cccc2c1C(=O)c1c(-c3csc(Cl)c3)n[nH]c1-2	pEC50 [4]: < 4.54; pIC50 [5]: 6.70; pIC50 [3]: 6.89; IC50 [6]: > 58000 nM; pIC50 [7]: 6.62; pIC50 [8]: 6.31; pIC50 [9]: 6.59; pIC50 [10]: 7.36; pIC50 [11]: 6.16; IC50 [12]: > 58000 nM; pIC50 [13]: < 5.54; pIC50 [14]: < 4.22
7.59	< 7.00	NC(=O)C1CCN(CC(=O)Nc2cccc3c2C(=O)c2c-3n[nH]c2C2CC2)CC1	pIC50 [3]: 6.92
7.96	6.82	NC(=O)Nc1cccc2c1C(=O)c1c-2n[nH]c1-c1cccs1	pIC50 [3]: 7.39
6.49	6.51	CC(=O)Nc1cccc2c1C(=O)c1c-2n[nH]c1-c1ccc(N(C)C)cc1	–
< 6.89	< 5.59	CCc1[nH]nc2c1C(=O)c1c(NC(=O)CN3CCC(C(N)=O)CC3)cccc1-2	–
7.59	6.89	Cn1ccc(-c2[nH]nc3c2C(=O)c2c(NC(N)=O)cccc2-3)c1	pIC50 [3]: 7.19
6.62	5.89	CCc1[nH]nc2c1C(=O)c1c(NC(=O)CN3CCC(CN)CC3)cccc1-2	–
7.12	5.89	CC(=O)Nc1cccc2c1C(=O)c1c-2n[nH]c1-c1ccncc1	–
7.21	< 5.82	Cc1cc(-c2[nH]nc3c2C(=O)c2c(NC(N)=O)cccc2-3)c(C)s1	–
6.05	6.17	CC(=O)Nc1cccc2c1C(=O)c1c-2n[nH]c1-c1ccc(N2CCCCC2)cc1	–
< 5.59	< 5.59	CC(=O)Nc1cccc2c1C(=O)c1c-2n[nH]c1-c1cc(Cl)sc1Cl	–
< 6.40	< 6.24	CCOc1ccc(-c2[nH]nc3c2C(=O)c2c(NC(C)=O)cccc2-3)cc1	–
6.80	6.31	CC(=O)Nc1cccc2c1C(=O)c1c(-c3ccc(C)cc3)n[nH]c1-2	–
7.44	6.96	CN(C)c1ccc(-c2[nH]nc3c2C(=O)c2c(NC(=O)CN4CCOCC4)cccc2-3)cc1	–
6.31	5.72	CCCc1ccc(-c2[nH]nc3c2C(=O)c2c(NC(C)=O)cccc2-3)cc1	–
6.85	< 6.09	NC(=O)Nc1cccc2c1C(=O)c1c-2n[nH]c1C1CCCCC1	–
7.32	6.47	CC(C)c1[nH]nc2c1C(=O)c1c(NC(=O)CN3CCC(CN)CC3)cccc1-2	–
6.32	< 5.43	CC(=O)Nc1cccc2c1C(=O)c1c-2n[nH]c1C1CC1	–
6.01	< 5.46	CC(=O)Nc1cccc2c1C(=O)c1c-2n[nH]c1C(C)(C)C	–

From ChEMBL document CHEMBL1136010, “Synthesis and evaluation of indenopyrazoles as cyclin-dependent kinase inhibitors. 3. Structure activity relationships at C3(1,2)” (J Med Chem, 2002)
